This is an account of results in publication PMC3921099 (Neurochemical research, 2013).

For one assay, the target named is α1β3δ receptors (Rattus norvegicus, UniProt P62813+P63079). Briefly: Two electrode voltage clamp in Xenopus oocytes, modulation of GABA current. The class given is cell-based. Particulars: for stimulation of GABA EC3: 10 μM concentration. The method, boiled down: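 α1β3δ receptors from rat cRNAs injected at 3:1:5 into Xenopus oocytes, expressed ≥24 h. Two-electrode clamp at −60 mV, room temperature. GABA concentration–response curves (including 1 μM and 1 mM GABA) recorded with and without 10 μM test compound, currents normalised to maximum evoked current. Hill fits. Curves with and without modulator compared by paired Student's t test, P<0.05, n = 4.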
Chain of α1β3δ receptors (P62813 28-455): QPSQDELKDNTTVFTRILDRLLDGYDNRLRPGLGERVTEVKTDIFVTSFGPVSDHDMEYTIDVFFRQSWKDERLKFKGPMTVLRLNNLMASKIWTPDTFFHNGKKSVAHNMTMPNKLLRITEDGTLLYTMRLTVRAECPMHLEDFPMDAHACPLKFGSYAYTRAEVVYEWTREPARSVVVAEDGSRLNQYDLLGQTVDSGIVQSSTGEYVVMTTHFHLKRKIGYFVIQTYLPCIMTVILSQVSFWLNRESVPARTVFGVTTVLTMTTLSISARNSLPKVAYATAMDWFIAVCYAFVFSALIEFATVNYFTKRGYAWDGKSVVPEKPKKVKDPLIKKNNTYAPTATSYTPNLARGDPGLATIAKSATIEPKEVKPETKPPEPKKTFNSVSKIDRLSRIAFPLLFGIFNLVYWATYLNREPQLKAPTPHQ
Chain of α1β3δ receptors (P63079 26-473): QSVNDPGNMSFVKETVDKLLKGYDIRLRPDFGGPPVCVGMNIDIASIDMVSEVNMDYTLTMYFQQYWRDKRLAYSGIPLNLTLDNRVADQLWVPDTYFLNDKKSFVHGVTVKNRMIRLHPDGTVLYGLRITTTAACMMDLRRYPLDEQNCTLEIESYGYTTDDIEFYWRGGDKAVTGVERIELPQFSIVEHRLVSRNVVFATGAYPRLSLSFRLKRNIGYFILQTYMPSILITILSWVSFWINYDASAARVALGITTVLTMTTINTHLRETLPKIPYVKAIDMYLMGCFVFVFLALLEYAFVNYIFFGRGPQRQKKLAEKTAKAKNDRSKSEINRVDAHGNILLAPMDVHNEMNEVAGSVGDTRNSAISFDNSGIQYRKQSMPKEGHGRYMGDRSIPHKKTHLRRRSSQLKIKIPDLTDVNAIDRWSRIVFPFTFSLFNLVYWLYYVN
Chain of α1β3δ receptors (P18506 17-449 partner limits assumed): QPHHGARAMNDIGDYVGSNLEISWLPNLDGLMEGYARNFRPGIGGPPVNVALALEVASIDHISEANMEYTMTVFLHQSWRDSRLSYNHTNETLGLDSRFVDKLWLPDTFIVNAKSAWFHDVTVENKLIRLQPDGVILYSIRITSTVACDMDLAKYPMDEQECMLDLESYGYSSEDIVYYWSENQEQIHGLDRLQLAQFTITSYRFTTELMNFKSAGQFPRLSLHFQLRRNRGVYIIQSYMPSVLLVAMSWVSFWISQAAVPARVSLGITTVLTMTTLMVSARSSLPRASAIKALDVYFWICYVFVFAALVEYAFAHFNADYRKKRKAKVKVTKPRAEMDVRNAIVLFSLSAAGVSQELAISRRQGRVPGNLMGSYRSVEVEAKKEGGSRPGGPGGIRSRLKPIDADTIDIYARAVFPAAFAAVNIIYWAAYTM
(In general: In two-electrode clamp one electrode senses voltage and the other passes current.)

In a further assay the test system is αβδ receptors. Kind of assay: Two electrode voltage clamp, DS2 test for incorporation of the delta subunit. It counts as cell-based, rat. The note with it: 10 μM DS2 (experiments not shown). In a few lines:
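Expression of δ checked in every oocyte injected with α, β and δ cRNAs: GABA-induced current tested with addition of 10 μM DS2, under two-electrode voltage clamp at −60 mV, room temperature, in Xenopus Ringer.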

Assay [1] concerns the target T1, α1β3 receptors (Rattus norvegicus, UniProt P62813+P63079). Kind of assay: Two electrode voltage clamp in Xenopus oocytes, modulation of GABA EC3 current. It counts as cell-based. The method, boiled down: (§1)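 Rat α and β3 cRNAs (capped, polyadenylated) injected at 1:1 into Xenopus oocytes, 2.5–4 ng per oocyte, at least 24 h at 18 °C, then defolliculated. Two-electrode voltage clamp at −60 mV, room temperature, in Xenopus Ringer (pH 7.4). GABA titrated to 3–7 % of each oocyte's maximum (EC3). Test compound (0.1 % DMSO final) pre-applied 30 s, then co-applied with GABA until peak. Washout up to 15 min between applications. Responses are % of the GABA control. Mean ± SEM from ≥3 oocytes, ≥2 batches.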

The target of another assay is α1β2δ receptors (Rattus norvegicus, UniProt P62813+P63138). Briefly: Two electrode voltage clamp in Xenopus oocytes, modulation of GABA EC3 current. It counts as cell-based. The method, boiled down: (§2)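 Oocytes injected with rat α, β and δ cRNAs (3:1:5, 2.5–4 ng total) and held ≥24 h at 18 °C before collagenase defolliculation. Voltage clamped at −60 mV, room temperature, perfused 6 ml/min with Ringer (pH 7.4). GABA EC3 (3–7 % of individual maximum) co-applied with test compound after 30 s pre-application, 0.1 % DMSO final. Concentration–response fit with Hill equation, bottom fixed at 100 %. Mean ± SEM, ≥3 oocytes, ≥2 batches.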
Chain of α1β2δ receptors (P62813 28-455): as the sequence (P62813 28-455) above
Chain of α1β2δ receptors (P63138 25-474 limits assumed): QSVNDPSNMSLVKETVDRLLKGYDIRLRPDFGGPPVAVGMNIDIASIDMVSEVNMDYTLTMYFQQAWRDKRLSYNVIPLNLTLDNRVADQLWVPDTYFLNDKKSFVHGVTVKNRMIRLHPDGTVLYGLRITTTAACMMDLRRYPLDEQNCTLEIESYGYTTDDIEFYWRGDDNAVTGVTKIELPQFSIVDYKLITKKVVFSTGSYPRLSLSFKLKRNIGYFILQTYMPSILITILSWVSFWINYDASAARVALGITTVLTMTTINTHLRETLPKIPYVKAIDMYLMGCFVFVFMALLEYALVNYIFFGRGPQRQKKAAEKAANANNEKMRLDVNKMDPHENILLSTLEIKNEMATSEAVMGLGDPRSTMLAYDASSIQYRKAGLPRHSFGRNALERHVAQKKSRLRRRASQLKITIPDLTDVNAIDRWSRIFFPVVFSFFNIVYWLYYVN
Chain of α1β2δ receptors (P18506 17-449 partner limits assumed): as the sequence (P18506 17-449 partner limits assumed) above

In assay [2] the target is T2, α1β3γ2 receptors (Rattus norvegicus, UniProt P62813+P63079). Briefly: Two electrode voltage clamp in Xenopus oocytes, modulation of GABA EC3 current. The note with it: GABA alone. The class given is cell-based.
A further assay addresses α4β3δ receptors (Rattus norvegicus, UniProt P28471+P63079). Briefly: Two electrode voltage clamp in Xenopus oocytes, modulation of GABA EC3 current. The class given is cell-based. In a few lines: as §2
A further assay concerns the target α6β3δ receptors (Rattus norvegicus, UniProt P30191+P63079). The description is as above. The class given is cell-based. The note with it: 10 μM concentration. In a few lines: as §2
Assay [3] concerns the target T2, α1β3γ2 receptors. Particulars: 10 μM concentration; cited from earlier work.
In assay [4] the target is T3, α4β3γ2 receptors (Rattus norvegicus, UniProt P28471+P63079). Particulars: cited from earlier work.
For assay [5], the target named is T4, α6β3γ2 receptors (Rattus norvegicus, UniProt P30191+P63079). The note with it: 10 μM concentration; cited from earlier work.
The target of another assay is α1S204Cβ3Q64C receptors (Rattus norvegicus, UniProt P62813+P63079, Q89C/S231C). Kind of assay: Two electrode voltage clamp, steric hindrance. It counts as cell-based. In a few lines:
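Oocytes expressing rat α1S204C with β3Q64C (1:1 cRNA) were defolliculated, then immersed 3 min in freshly made 2 mM MTSEA-biotin in Ringer containing GABA EC3, washed 5 min and recorded the same day. Two-electrode clamp at −60 mV with GABA EC3 plus test compound, compared with untreated oocytes. Mean ± SEM, n = 3–4.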

The next assay deals with α2β3 receptors (Rattus norvegicus, UniProt P23576+P63079). Kind of assay: Two electrode voltage clamp in Xenopus oocytes, modulation of GABA EC3 current. It counts as cell-based. Particulars: 10 μM concentration. In a few lines:
as §1

A further assay concerns the target α3β3 receptors (Rattus norvegicus, UniProt P20236+P63079). Described as above. The class given is cell-based. Particulars: 10 μM concentration. In a few lines:
as §1

A further assay concerns the target α5β3 receptors (Rattus norvegicus, UniProt P19969+P63079). Described as above. The note with it: 10 μM. It counts as cell-based. In a few lines:
as §1

Assay [6] has as its target T3, α4β3γ2 receptors. Briefly: Two electrode voltage clamp in Xenopus oocytes, modulation of GABA EC3 current. Particulars: 10 μM concentration. It counts as cell-based. In a few lines: (§3)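 Rat αxβ3γ2 cRNAs injected into Xenopus oocytes at a 1:1:5 ratio, 2.5–4 ng total, incubated at least 36 h at 18 °C before defolliculation. Two-electrode clamp at −60 mV, room temperature, Ringer pH 7.4. GABA at EC3 (3–7 % of the cell's maximum current). Test compound (0.1 % DMSO) pre-applied 30 s, then co-applied with GABA to peak. Effects are % of GABA EC3 current. Mean ± SEM, ≥3 oocytes from ≥2 batches.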

Assay [7] deals with T4, α6β3γ2 receptors. The description is as above. It counts as cell-based. Particulars: 10 μM concentration. In a few lines: as §3
The target in the next assay is α1β1δ receptors (Rattus norvegicus, UniProt P15431+P62813). Kind of assay: Two electrode voltage clamp in Xenopus oocytes, modulation of GABA EC3 current. It counts as cell-based. In a few lines:
as §2

A further assay deals with α1β3Q64Cδ receptors (Rattus norvegicus, UniProt P62813+P63079, Q89C). Kind of assay: Two electrode voltage clamp, steric hindrance. Particulars: 10 μM. It counts as cell-based. The method, boiled down: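 α1, β3Q64C and δ cRNAs injected at 3:1:5. Defolliculated oocytes were exposed 3 min to freshly prepared 2 mM MTSEA-biotin in Ringer with GABA EC3, rinsed 5 min and used the same day. Untreated oocytes served as comparison. GABA EC3 response to 10 μM test compound measured by two-electrode clamp at −60 mV. Treated and untreated groups compared by unpaired Student's t test, P<0.05.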

Assay [8] deals with α1S204Cβ3δ receptors (Rattus norvegicus, UniProt P62813+P63079, S231C). Briefly: Two electrode voltage clamp, steric hindrance. Particulars: 10 μM, without MTSEA-biotin. It counts as cell-based.
Assay [9] relates to α1S204Cβ3δ receptors. Kind of assay: Two electrode voltage clamp, steric hindrance. The note with it: 10 μM, MTSEA-biotin treated. It counts as cell-based, rat.
The target of assay [10] is benzodiazepine binding site of α1β3γ2 receptors. The note with it: read-out: IC50 of [3H]Ro15-1788 binding; cited from earlier work.
Assay [11] deals with T1, α1β3 receptors. Particulars: 10 μM concentration; cited from earlier work.
Where [12] appears, read: α1β3δ receptors, LAU 157 up to 30 μM (experiments not shown).

T1 sequence (P62813 28-455): as the sequence (P62813 28-455) above
T1 sequence (P63079 26-473): as the sequence (P63079 26-473) above
Chain of α1S204Cβ3Q64C receptors (P62813 28-455 S231C): as the sequence (P62813 28-455) above, with S204C counted along it
Chain of α1S204Cβ3Q64C receptors (P63079 26-473 Q89C): as the sequence (P63079 26-473) above, with Q64C counted along it

`O=C(Nc1c(-c2cccs2)nc2ccccn12)c1ccc(Cl)cc1` [DS2, 4-Chloro-N-[2-(2-thienyl)imidazo[1,-2-a]pyridin-3-yl]benzamide, reference compound]: the “stimulation to % of GABA EC3” value on α1β3δ receptors (α1β3δ receptors, 1 μM DS2 (experiments not shown)) is 400 % of GABA EC3. Further, the “enhancement of GABA-induced currents” value with αβδ receptors is on record as “dramatically enhanced”.

In the case of `O=c1c2c[nH]c3ccc(Cl)cc3c-2nn1-c1ccc([N+](=O)[O-])cc1` [LAU 157, 8-chloro-2-(4-nitrophenyl)-2H-pyrazolo[4,3-c]quinolin-3(5H)-one], the “modulation of GABA EC3” value at α1β3 receptors [1], on α1β3δ receptors (α1β3δ receptors) and at α1β2δ receptors (α1β2δ receptors) was “did not significantly modulate” each time. The “inhibition of the effect of 1 μM LAU 177” value against α1β3 receptors [1] (increasing concentrations of LAU 157) is “complete inhibition”; against α1β3δ receptors (α1β3δ receptors, increasing concentrations of LAU 157), “complete inhibition”; at α1β2δ receptors (α1β2δ receptors, increasing concentrations of LAU 157), “complete inhibition”. For the same compound, on α1β3δ receptors (setting [12]), the “inhibition of the effects of 1 μM DS2” value is “did not inhibit”. The “inhibition of the effects of 3 μM tracazolate” value against α1β3δ receptors (setting [12]) was “did not inhibit”.

Take `NCCCC(=O)O` [GABA, gamma-aminobutyric acid, reference compound]: the “GABA-induced current (maximal)” value at α1β3 receptors [1] (GABA alone) is given as 8 μA; at α1β3γ2 receptors [2], 16 μA. The “maximal GABA-induced effect (current)” value on α1β3δ receptors (α1β3δ receptors, GABA alone) was “about 1 μA”.

On to `COc1ccc(-n2nc3c4cc(Cl)ccc4[nH]cc-3c2=O)cc1` [PZ-II-028, 8-chloro-2-(4-methoxyphenyl)-2H-pyrazolo[4,3-c]quinolin-3(5H)-one, reference compound], for which the “stimulation of GABA EC3” value turned out to be 1186 ± 89% at α1β3δ receptors (α1β3δ receptors) and 1152 ± 106% on α6β3δ receptors. For the same compound, the “modulation of GABA-induced currents” value at α4β3δ receptors (α4β3δ receptors, concentration not given) is 425 ± 26%; at α4β3γ2 receptors [4] it was 226 ± 14%. In addition, on α1β3γ2 receptors [3], the “stimulation of GABA-induced currents” value is reported as 939 ± 64. Besides, the “stimulation of GABA-induced current” value on α6β3γ2 receptors [5] is listed as 1871 ± 28%.

Consider `COc1ccc2[nH]cc3c(=O)n(-c4ccc(C#N)cc4)nc-3c2c1` [LAU 177, 4-(8-methoxy-3-oxo-3,5-dihydro-2H-pyrazolo[4,3-c]quinolin-2-yl)benzonitrile], for which the “enhancement of GABA-induced currents, up to % of GABA EC3” value at α1β3 receptors [1] (concentration dependent, maximum) is 1152 ± 145 % of GABA EC3. Moreover, on α1S204Cβ3Q64C receptors (MTSEA-biotin treated), the “current enhancement in the presence of MTSEA-biotin” value is recorded as “drastically reduced”. At α1S204Cβ3Q64C receptors (without MTSEA-biotin), the “enhancement of GABA-induced currents compared with α1β3 receptors” value is reported as “to a similar extent with a comparable potency”. Moreover, the “stimulation of GABA EC3” value at α2β3 receptors is recorded as 981 ± 20 % of GABA EC3; on α3β3 receptors it was 913 ± 178 % of GABA EC3; at α1β3δ receptors (α1β3δ receptors) it was 3285 ± 257%; on α4β3δ receptors (α4β3δ receptors (printed δ4β3δ), 10 μM concentration) it was 1365 ± 117%; at α4β3γ2 receptors [6] it was 981 ± 52%; at α6β3γ2 receptors [7], 1622 ± 87%. Besides, the “stimulation of GABA EC3” value at α6β3δ receptors turned out to be 1639 ± 244%; at α1β2δ receptors (α1β2δ receptors, 10 μM concentration) it was 2843 ± 396%; on α1β3Q64Cδ receptors (without MTSEA-biotin), 6941 ± 1268%; at α1S204Cβ3δ receptors [8] it was 5278 ± 1008%. Moreover, the “enhancement of the GABA-induced current” value at α5β3 receptors is on record as “about 528 ± 103 % GABA”. The figures for the EC50 at α1β3δ receptors and at α1β2δ receptors were 1 µM and > 10.7 µM, respectively. For the same compound, the “enhancement of the conductance induced by maximal GABA concentrations” value on α1β3δ receptors (α1β3δ receptors, 10 μM LAU 177) is “about 12 times”. For the same compound, on α1β3δ receptors (α1β3δ receptors, 10 μM LAU 177, paired Student's t test p>0.05), the “change of GABA EC50 by the modulator” value was “no significant change”. Also, the “GABA-induced current in the presence of LAU 177” value at α1β3δ receptors (α1β3δ receptors, 1 mM GABA, 10 μM LAU 177) is 13 μA. Besides, at α1β1δ receptors, the “efficacy compared to α1β2,3δ receptors” value is “drastically reduced”. In addition, the “stimulation of GABA EC3 after incubation with MTSEA biotin” value was determined as 1754 ± 568% at α1β3Q64Cδ receptors (MTSEA-biotin treated) and 1884 ± 311% with α1S204Cβ3δ receptors [9]. Further, the 50% inhibitory concentration (IC50) (usually the point on the concentration scale where inhibition reaches its midpoint) in assay [10] was 0.00075 ± 0.00081 µM. At α1β3 receptors [11], the “stimulation to % of GABA EC3” value is 1063 ± 128 % of GABA EC3.

Consider `CCCCNc1c(C(=O)OCC)c(C)nc2c1cnn2CC` [tracazolate, 4-(butylamino)-1-ethyl-6-methyl-1H-pyrazolo[3,4-b]pyridine-5-carboxylate, reference compound], for which the “stimulation to % of GABA EC3” value on α1β3δ receptors (α1β3δ receptors, 3 μM tracazolate (experiments not shown)) is recorded as 900 % of GABA EC3.
